Assay [1] concerns T47D. The assay is described as follows: Induction of apoptosis in human T47D cells assessed as caspase-3 activation. Format: functional, cell-based. In short, it runs like this:
(§1)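 Cells grown in RPMI-1640 + 10% FCS, trypsinized, and resuspended at 0.65 × 10^6 cells/mL. Treated in 384-well plates with 0.005–10 µM final compound (1% DMSO) for 24 h. N-(Ac-DEVD)-N'-ethoxycarbonyl-R110 substrate was then added, and fluorescence (ex 485/em 525 nm) was read at 0 and 3 h. Activity is the net RFU ratio of test to control. EC50 from a sigmoidal fit at 50% maximal response; mean of ≥3 experiments ± SEM.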

The test system of assay [2] is HCT-116. Nature of the assay: Induction of apoptosis in human HCT116 cells assessed as caspase-3 activation. Format: functional, cell-based. In a few lines:
as §1

Assay [3] relates to SNU-398. The assay is described as follows: Induction of apoptosis in human SNU398 cells assessed as caspase-3 activation. Format: functional, cell-based. In short, it runs like this:
as §1

The subject of assay [4] is T47D. The assay is described as follows: Antiproliferation activity against human T47D cells. Format: functional. In a few lines:
(§2)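 Cells in RPMI-1640 + 10% FCS, 5% CO2, 37 °C. Seeded at 4.4 × 10^4 cells/mL in 96-well plates and exposed to compound at 0.001–10 µM final (1% DMSO) for 48 h at 37 °C. Viability read by CellTiter-Glo luminescence. A 0.5 h plate gave the initial-cell baseline and untreated wells gave maximal proliferation. GI50 is the mean of ≥3 experiments ± SEM.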

Assay [5] relates to HCT-116. The assay is described as follows: Antiproliferation activity against human HCT116 cells. Format: functional. In a few lines: as §2
The test system of assay [6] is SNU-398. The assay is described as follows: Antiproliferation activity against human SNU398 cells. Format: functional. In a few lines:
as §2

In assay [7] the test system is T47D. The assay is described as follows: Induction of apoptosis in human T47D cells assessed as accumulation at S phase at […] after 24 hrs. Type of assay: functional. In a few lines: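 T47D cells treated with 50 nM compound, or DMSO as control, for 24 h or 48 h at 37 °C. Cells then stained with propidium iodide and analysed by flow cytometry for DNA-content histograms. Sub-diploid DNA content was taken to indicate apoptotic cells.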

Several values for one entry are separate records, joined by “and”; a condition that tells them apart may be missing. Equal entries are not always repeated.

As to `CC(=O)c1cccc(Nc2c3c(nc4ccccc24)CCC3)c1`, the EC50 (usually the concentration giving half of the maximal effect) with T47D [1] came to 450 nM; in the assay with HCT-116 [2] it was 660 nM; in the assay on SNU-398 [3], 440 nM. The figures for the GI50 in the assay with T47D [4], with HCT-116 [5] and in the assay with SNU-398 [6] were 560 nM, 500 nM and 170 nM, respectively.
For `COc1ccc(Nc2c3ccccc3nc3c2c(C)nn3C)cc1`, the EC50 with T47D [1] was found to be 1010 nM; with HCT-116 [2] it was 1250 nM; with SNU-398 [3], 480 nM.
For `CC(=O)c1ccc(Nc2c3ccccc3nc3c2c(C)nn3C)cc1` the same measures were 520 nM, 660 nM and 270 nM.
As for `Cc1nn(C)c2nc3ccccc3c(Nc3ccc(C(=O)C(C)C)cc3)c12`, the values for the EC50 with T47D [1], in the assay on HCT-116 [2] and with SNU-398 [3] were 440 nM, 390 nM and 240 nM, respectively.
For `Cc1nn(C)c2nc3ccccc3c(Nc3ccc(C(N)=O)cc3)c12` the same measures were over 10000 nM, over 10000 nM and over 10000 nM.
For `COc1cccc(Nc2c3ccccc3nc3c2c(C)nn3C)c1` the same measures were 7260 nM, over 10000 nM and over 10000 nM.
The like results for `Cc1nn(C)c2nc3ccccc3c(Nc3ccc(C(=O)O)cc3)c12` were, in that order, over 10000 nM, over 10000 nM and over 10000 nM.
As for `COc1ccc(Nc2c3ccccc3nc3[nH]nc(C)c23)cc1`, the EC50 in the assay on T47D [1], with HCT-116 [2] and with SNU-398 [3] was over 10000 nM in each case. In addition, the GI50 with T47D [4], with HCT-116 [5] and with SNU-398 [6] was over 10000 nM in each case.
As for `CC(=O)c1ccc(Nc2c3ccccc3nc3c2cnn3C)cc1`, the values for the EC50 in the assay on T47D [1], with HCT-116 [2] and in the assay on SNU-398 [3] were 1150 nM, 1360 nM and 730 nM, respectively.
As for `CC(=O)c1ccc(Nc2c3ccccc3nc3c2c(C(C)C)nn3C)cc1`, the EC50 with T47D [1], in the assay on HCT-116 [2] and in the assay with SNU-398 [3] was over 10000 nM in each case.
Consider `CC(=O)c1ccc(Nc2c3cccc(C)c3nc3c2c(C)nn3C)cc1`, for which the results for the EC50 in the assay on T47D [1], in the assay with HCT-116 [2] and in the assay on SNU-398 [3] were 1110 nM, 940 nM and 660 nM, respectively.
The like results for `CCC(=O)c1ccc(Nc2c3cccc([N+](=O)[O-])c3nc3c2c(C)nn3C)cc1` were, in that order, 510 nM, 480 nM and 270 nM.
The like results for `CC(=O)c1ccc(Oc2c3ccccc3nc3c2c(C)nn3C)cc1` were, in that order, over 10000 nM, over 10000 nM and over 10000 nM.
For `COC(=O)c1ccc(N(C)c2c3ccccc3nc3c2c(C)nn3C)cc1` the same measures were 5210 nM, 6080 nM and 1330 nM.
On to `CCC(=O)c1ccc(Nc2c3ccccc3nc3c2c(C)nn3CC)cc1`, for which the EC50 came out at 210 nM in the assay with T47D [1], 190 nM with HCT-116 [2] and 150 nM in the assay on SNU-398 [3].
The like results for `CC(=O)c1ccc(Nc2c3cc(C)ccc3nc3c2c(C)nn3C)cc1` were, in that order, over 10000 nM, over 10000 nM and over 10000 nM.
`COc1ccc(Sc2c3ccccc3nc3c2c(C)nn3C)cc1`: the results for the EC50 in the assay with T47D [1], in the assay on HCT-116 [2] and in the assay with SNU-398 [3] were 5470 nM, 6670 nM and 4990 nM, respectively.
As for `COC(=O)c1ccc(Nc2c3ccccc3nc3c2c(C)nn3C)cc1`, the EC50 was 540 nM with T47D [1], 670 nM with HCT-116 [2] and 270 nM with SNU-398 [3].
Turning to `CCC(O)c1ccc(Nc2c3ccccc3nc3c2c(C)nn3C)cc1` (stereo not drawn), the values for the EC50 with T47D [1], in the assay on HCT-116 [2] and in the assay on SNU-398 [3] were 140 nM, 330 nM and 53 nM, respectively. Also, the results for the GI50 in the assay with T47D [4], in the assay on HCT-116 [5] and with SNU-398 [6] were 590 nM, 930 nM and 140 nM, respectively.
Turning to `CCC(=O)c1ccc(Nc2c3ccccc3nc3c2c(C)nn3C)cc1`, the results for the EC50 in the assay with T47D [1], in the assay on HCT-116 [2] and in the assay on SNU-398 [3] were 71 nM, 64 nM and 34 nM, respectively. Besides, the GI50 (as a rule, the concentration giving 50% growth inhibition) in the assay with T47D [4] came out at 26 nM; in the assay on HCT-116 [5] it was 42 nM; in the assay with SNU-398 [6], 16 nM. Also, the Activity in the assay on T47D [7] was 13.6% and 7.6% and 18.8%.

Source of the values: ChEMBL document CHEMBL1140767, “Discovery and structure-activity relationship of N-phenyl-1H-pyrazolo[3,4-b]quinolin-4-amines as a new series of potent apoptosis inducers” (Bioorg Med Chem, 2008).
